# According to ChEMBL document CHEMBL4725355, “Design, Synthesis, and Preclinical Evaluation of 3-Methyl-6-(5-thiophenyl)-1,3-dihydro-imidazo[4,5-b]pyridin-2-ones as Selective GluN2B Negative Allosteric Modulators for the Treatment of Mood Disorders” (J Med Chem, 2020):
# Tests used:
# Cytochrome P450 3A4 [1] = target: T1, Cytochrome P450 3A4 (Homo sapiens, UniProt P08684); assay: Inhibition of CYP3A4 in human liver microsomes using nifedipine as substrate measured after 15 mins by LC-MS/MS analysis; assay type: ADME
# In short: (§1)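 Human liver microsomes incubated with isoform-specific probe substrates and the test compound at concentrations up to 20 µM. IC50 derived from inhibition of metabolite formation; mean of two independent experiments, with known specific inhibitors as positive controls.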
# Cytochrome P450 3A4 [2] = target: T1, Cytochrome P450 3A4; assay: Time-dependent inhibition of CYP3A4 in human liver microsomes at 10 uM using testosterone as substrate by LC-MS/MS analysis; assay type: ADME
# In short: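 CYP3A4 time-dependent inhibition in human liver microsomes. The compound (0.4 to 10 μM) was tested with and without 30 min preincubation. IC50 was taken from percent activity remaining versus vehicle, averaged over two independent experiments. A >2-fold IC50 shift after preincubation was the threshold for time-dependent inhibition.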
# [3] = AUC (infinity) in dog at 0.5 mg/kg, po by LC-MS/MS analysis; assay type: ADME, organism-based, Canis lupus familiaris; parameters: time infinity, route oral, dose 0.5 mg/kg; details: in vivo
# [4] = Drug level in Sprague-Dawley rat brain striatum at 0.03 mg/kg, iv after 120 min by LC-MS/MS analysis; assay type: ADME, organism-based; details: read-out: Drug uptake
# In short: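 Single i.v. dose of 0.03 mg/kg in 50% (w/v) PEG/water, pH 7.4; rats n=3 per group, killed at 5, 10, 30, 60 and 120 min. Cerebellum, cortex, striatum and hippocampus dissected, weighed and homogenized; drug quantified by LC-MS/MS and normalized to tissue weight. P<0.05 taken as significant versus cerebellum.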
# [5] = Cmax in Sprague-Dawley rat at 125 mg/kg, po administered via gavage after 24 hrs using HPMC formulation by LC-MS/MS analysis; assay type: ADME, organism-based; parameters: route oral, time 24 hrs, dose 125 mg/kg; details: in vivo
# In short: (§2)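 Single oral gavage dose to male Sprague Dawley rats, 3 per dose level. Vehicles were a standard suspension in 5% HPMC (125, 250, 500 or 1000 mg/kg) or a nanosuspension (API:polymer 4:1), with stock diluted in vehicle on the day of dosing (100, 250 or 500 mg/kg). Blood was sampled at time points from 0.5 to 24 h.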
# [6] = Ratio of Cmax in Sprague-Dawley rat at 1000 mg/kg, po administered via gavage after 24 hrs using HPMC formulation by LC-MS/MS analysis to EC70 for ex vivo receptor occupancy at GluN2B in po dosed Sprague-Dawley rat assessed as 3-[3H] 1-(azetidin-1-yl)-2-[6-(4-fluoro-3-methyl-phenyl)pyrrolo[3,2-b]pyridin-1-yl]-ethanone labelling; assay type: ADME, organism-based
# Cytochrome P450 3A4 [7] = target: T1, Cytochrome P450 3A4; assay: Inhibition of CYP3A4 in human liver microsomes using testosterone as substrate measured after 15 mins by LC-MS/MS analysis; assay type: ADME; in short: as §1
# [8] = Ex vivo receptor occupancy at GluN2B in Sprague-Dawley rat assessed as 3-[3H] 1-(azetidin-1-yl)-2-[6-(4-fluoro-3-methyl-phenyl)pyrrolo[3,2-b]pyridin-1-yl]-ethanone labelling at 3 mg/kg, po measured after 6 hrs by autoradiography; assay type: functional
# In short: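 Rats dosed orally at 3 mg/kg in 20% HP-β-CD; brains taken at 0.5, 2 and 6 h. Ex vivo autoradiography of brain slices with the ³H pyrrolo[3,2-b]pyridine GluN2B tracer. Labelling expressed relative to matching brain areas of vehicle-treated animals; n=2, ± SEM.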
# [9] = AUC (0 to 24 hrs) in Sprague-Dawley rat at 125 mg/kg, po administered via gavage after 24 hrs using HPMC formulation by LC-MS/MS analysis; assay type: ADME, organism-based; parameters: route oral, dose 125 mg/kg, time <=24; details: in vivo; in short: as §2
# [10] = Cmax in dog at 0.5 mg/kg, po by LC-MS/MS analysis; assay type: ADME, organism-based, Canis lupus familiaris; parameters: route oral, dose 0.5 mg/kg; details: in vivo
# [11] = Tmax in Sprague-Dawley rat at 100 mg/kg, po administered via gavage after 24 hrs using nanosuspension formulation by LC-MS/MS analysis; assay type: ADME, organism-based; details: in vivo
# In short: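 Single oral gavage of a nanosuspension (API:polymer 4:1), diluted with vehicle on the dosing day, at 100, 250 or 500 mg/kg to male Sprague Dawley rats, 3 per dose. Plasma was sampled from 0.5 to 24 h.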
# Cytochrome P450 2C19 = Cytochrome P450 2C19 (Homo sapiens, UniProt P33261); assay: Inhibition of CYP2C19 in human liver microsomes using S-mephenytoin as substrate measured after 15 mins by LC-MS/MS analysis; assay type: ADME; in short: as §1
# Cytochrome P450 2D6 = Cytochrome P450 2D6 (Homo sapiens, UniProt P10635); assay: Inhibition of CYP2D6 in human liver microsomes using dextromethorphan as substrate measured after 15 mins by LC-MS/MS analysis; assay type: ADME; in short: as §1
# [12] = AUC (infinity) in mouse at 0.5 mg/kg, iv by LC-MS/MS analysis; assay type: ADME, organism-based; parameters: time infinity, route intravenous, dose 0.5 mg/kg; details: in vivo
# [13] = target: T2, Nuclear receptor subfamily 1 group I member 2 (Homo sapiens, UniProt O75469); assay: Activation of human PXR expressed in human DPX2 cells assessed as induction of CYP3A by luciferase reporter gene assay relative to control; assay type: ADME, cell-based
# T2 sequence (O75469 whole entry): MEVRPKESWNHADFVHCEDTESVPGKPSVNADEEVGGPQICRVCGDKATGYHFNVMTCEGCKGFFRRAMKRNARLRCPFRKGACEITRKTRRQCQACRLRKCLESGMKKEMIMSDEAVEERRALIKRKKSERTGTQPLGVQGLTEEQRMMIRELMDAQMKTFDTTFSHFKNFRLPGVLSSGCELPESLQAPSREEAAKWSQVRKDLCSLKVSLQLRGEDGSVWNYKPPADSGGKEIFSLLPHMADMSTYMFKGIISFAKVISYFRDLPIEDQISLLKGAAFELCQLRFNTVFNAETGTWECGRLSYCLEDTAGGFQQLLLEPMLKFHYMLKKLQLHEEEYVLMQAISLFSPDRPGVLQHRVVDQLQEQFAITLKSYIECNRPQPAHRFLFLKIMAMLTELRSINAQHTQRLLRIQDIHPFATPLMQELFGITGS
# In short: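 Luciferase reporter lines were used. DPX2 is HepG2 carrying human PXR plus a CYP3A4 promoter-luciferase construct. 1A2-DRE carries human AhR plus a CYP1A2 promoter with 3 DRE copies. Luminescence was read with ONE-Glo. Activation was expressed relative to rifampicin (PXR) or omeprazole (AhR).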
# [14] = Cmax in Sprague-Dawley rat at 1000 mg/kg, po administered via gavage after 24 hrs using HPMC formulation by LC-MS/MS analysis; assay type: ADME, organism-based; parameters: route oral, dose 1000 mg/kg, time 24 hrs; details: in vivo; in short: as §2
# [15] = Solubility of compound in 20% hydroxypropyl-beta-cyclodextrin; assay type: physicochemical
# In short: (§3)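 Solubility of the compound assessed in dosing excipients, including 30% SBE-β-CD, 50% PEG-400 and 20% HP-β-CD. The aim was a solution usable for rat dosing; the 20% HP-β-CD formulation was checked for a 0.1 mg/mL solution to support a 0.5 mg/kg dose.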
# [16] = Cmax in Sprague-Dawley rat at 0.5 mg/kg, iv or 2.5 mg/kg, po using 1:1 PEG-400/water formulation by LC-MS/MS analysis; assay type: ADME, organism-based; parameters: dose 2.5 mg/kg; details: in vivo
# In short: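 Rat IV/PO PK at 0.5 mg/kg IV and 2.5 mg/kg PO, dosed in 1:1 PEG400/water, n=3.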
# [17] = Solubility of compound in phosphate buffer at pH 2 measured after 3 days; assay type: physicochemical; details: time 3 day
# In short: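 Solubility in aqueous buffer at pH 2 and pH 7, and in simulated gastric and intestinal fluids.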
# [18] = Solubility of compound in 50% polyethylene glycol 400; assay type: physicochemical; in short: as §3
# T1 sequence (P08684 whole entry, canonical isoform): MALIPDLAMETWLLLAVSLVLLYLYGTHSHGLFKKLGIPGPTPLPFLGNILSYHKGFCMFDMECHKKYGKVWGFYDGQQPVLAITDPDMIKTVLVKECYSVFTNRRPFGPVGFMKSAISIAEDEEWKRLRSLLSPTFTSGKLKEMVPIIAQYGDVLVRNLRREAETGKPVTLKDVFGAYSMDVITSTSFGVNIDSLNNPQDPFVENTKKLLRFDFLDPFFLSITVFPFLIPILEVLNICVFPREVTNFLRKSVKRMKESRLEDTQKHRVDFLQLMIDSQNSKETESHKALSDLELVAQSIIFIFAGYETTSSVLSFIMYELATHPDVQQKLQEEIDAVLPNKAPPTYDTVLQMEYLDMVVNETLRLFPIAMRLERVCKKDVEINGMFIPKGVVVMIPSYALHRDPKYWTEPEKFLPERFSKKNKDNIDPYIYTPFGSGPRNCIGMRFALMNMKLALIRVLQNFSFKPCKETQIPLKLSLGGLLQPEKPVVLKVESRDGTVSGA
# Sequence of Cytochrome P450 2C19 (P33261 whole entry): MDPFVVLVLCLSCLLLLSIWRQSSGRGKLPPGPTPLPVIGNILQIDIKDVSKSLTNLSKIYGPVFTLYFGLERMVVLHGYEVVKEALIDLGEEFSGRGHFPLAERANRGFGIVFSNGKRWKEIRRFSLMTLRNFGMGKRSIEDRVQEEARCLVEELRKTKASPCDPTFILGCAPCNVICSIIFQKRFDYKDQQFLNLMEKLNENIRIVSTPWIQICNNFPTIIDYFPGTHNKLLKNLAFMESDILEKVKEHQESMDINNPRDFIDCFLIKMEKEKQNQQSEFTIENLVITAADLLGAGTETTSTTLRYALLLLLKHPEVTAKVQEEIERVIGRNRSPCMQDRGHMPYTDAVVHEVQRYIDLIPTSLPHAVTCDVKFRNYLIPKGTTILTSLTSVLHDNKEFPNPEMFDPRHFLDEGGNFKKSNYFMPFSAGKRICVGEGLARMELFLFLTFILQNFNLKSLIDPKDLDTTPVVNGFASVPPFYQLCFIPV
# Sequence of Cytochrome P450 2D6 (P10635 whole entry): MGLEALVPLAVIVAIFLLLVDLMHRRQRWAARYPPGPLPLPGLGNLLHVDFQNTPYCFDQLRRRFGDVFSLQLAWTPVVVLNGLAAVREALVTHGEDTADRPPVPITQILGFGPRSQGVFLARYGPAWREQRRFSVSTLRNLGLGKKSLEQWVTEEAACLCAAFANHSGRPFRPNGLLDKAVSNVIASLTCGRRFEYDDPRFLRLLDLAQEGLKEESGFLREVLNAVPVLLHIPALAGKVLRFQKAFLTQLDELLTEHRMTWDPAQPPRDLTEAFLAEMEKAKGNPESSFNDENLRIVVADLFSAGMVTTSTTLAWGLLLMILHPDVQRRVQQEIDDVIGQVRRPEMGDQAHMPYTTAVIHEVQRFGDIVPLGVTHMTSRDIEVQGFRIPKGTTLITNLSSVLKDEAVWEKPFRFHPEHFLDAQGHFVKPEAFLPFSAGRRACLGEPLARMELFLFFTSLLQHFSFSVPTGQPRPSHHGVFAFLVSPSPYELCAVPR
structure (smiles),measurement,setting,value
Cn1c(=O)n(CC(=O)N2CCC2)c2cc(-c3ccc(C(F)(F)F)s3)cnc21,IC50,Cytochrome P450 3A4 [1],> 50 µM
same,TDI,Cytochrome P450 3A4 [2],Not Active
same,AUC(0-inf),[3],268 ng·h/mL
same,concentration at 2 h,[4],9.8 ng/mL
same,Cmax,[5],4240 ng/mL
same,Ratio,[6],10
same,IC50,Cytochrome P450 3A4 [7],> 50 µM
same,Occ,[8],31%
same,AUC(0-t),[9],22800 ng·h/mL
same,Cmax,[10],351 ng/mL
same,Tmax,[11],2.7 h
same,IC50,Cytochrome P450 2C19,> 50 µM
same,IC50,Cytochrome P450 2D6,15 µM
same,AUC(0-inf),[12],156 ng·h/mL
same,Activity,[13],< 20%
same,Cmax,[14],7010 ng/mL
same,solubility,[15],< 1000 µg/mL
same,Cmax,[16],479 ng/mL
same,solubility at 72 h,[17],< 4 µM
same,solubility,[18],< 1000 µg/mL
